Published values of several laboratories.
Target: Insulin receptor-related protein (INSRR, Homo sapiens, UniProt P14616)

O=C(c1ccc(Nc2nccc(-c3cc4ccccc4s3)n2)cc1)N1CCC(N2CCCC2)CC1
remaining binding (binding; competition with immobilised ligand; 1 µM): 99%

COc1cnc(Nc2cccc(S(N)(=O)=O)c2)nc1N1CCN(c2ccccc2)C(=O)C1
remaining binding (binding; competition with immobilised ligand; 1 µM): 100%

Cc1nc(C2CCN(C(=O)c3ccc(OC(F)(F)F)cc3N)CC2)c2ncc(N3CCN(C)CC3)cc2n1
remaining binding (cell-free assay; competition with immobilised ligand; 1 µM): 100%

Cc1cnc(Nc2ccc(C(=O)N3CCC(N4CCCC4)CC3)cc2)nc1-c1cc2ccccc2s1
remaining binding (binding; competition with immobilised ligand; 1 µM): 44%

CC1CCCN1c1nccc(-c2cnn3ncccc23)n1 (stereo not shown)
remaining binding (binding; 1 µM): 100%

c1cncc(-c2cccc(Nc3nccc(NC4CCCCC4)n3)c2)c1
remaining binding (binding; competition with immobilised ligand; 10 µM): 74%

F[C@@H]1CCN(c2nccc(-c3cnn4ncccc34)n2)C1
remaining binding (binding; 1 µM): 100%

C[C@@]1(Cc2ccc(C#N)cc2)C(=O)N(c2cc(Cl)cc(Cl)c2)c2ncc(C(=O)NC3(c4nc(C5CCC5)no4)CC3)n21
remaining binding (cell-free assay; competition with immobilised ligand; 1 µM): 100%

N[C@H]1CCN(c2nccc(-c3cnn4ncccc34)n2)C1
remaining binding (binding; 1 µM): 97%

CCC(=O)N[C@H]1CC[C@@H](C(=O)N(C)c2ccc(-c3nc4ccccc4o3)cc2)C1
remaining binding (cell-free assay; competition with immobilised ligand; 1 µM): 100%

CN(c1nccc(-c2cnn3ncccc23)n1)C1CC1
remaining binding (binding; 1 µM): 100%

CCOCCn1cc(C(=O)Nc2ccc(-n3nc(-c4cccnc4)cc3C(F)(F)F)cn2)ccc1=O
remaining binding (cell-free assay; competition with immobilised ligand; 1 µM): 100%

CN(C)c1nccc(-c2cnn3ncccc23)n1
remaining binding (binding; 1 µM): 92%

CN(C)C(=O)Cn1cc(-c2nc(C3(c4ccc(-c5cnc(N)nc5)cc4)CC3)no2)cn1
remaining binding (cell-free assay; competition with immobilised ligand; 1 µM): 100%

Cc1cnn2ncc(-c3ccnc(N(C)C)n3)c2c1
remaining binding (binding; 1 µM): 97%

O=C(Nc1cnc(Oc2ccc(F)cc2)nc1)N1CCc2ncccc2[C@@H]1c1ccc(F)cc1
remaining binding (cell-free assay; competition with immobilised ligand; 1 µM): 84%

O=C(NCCCN1CCOCC1)c1ccc(Nc2nccc(-c3cc4ccccc4s3)n2)cc1
remaining binding (binding; competition with immobilised ligand; 1 µM): 100%

O=C(NCC1CCOCC1)c1n[nH]cc1NC(=O)c1c(F)cccc1F
remaining binding (binding; competition with immobilised ligand; 1 µM): 88%

NS(=O)(=O)c1cc(NC(=O)C2(c3ccccc3Cl)CC2)ccc1Oc1cccc(Cl)c1
remaining binding (cell-free assay; competition with immobilised ligand; 1 µM): 95%

CN(CCCC(F)(F)F)c1nccc(-c2cnn3ncccc23)n1
remaining binding (binding; 1 µM): 100%

Nc1ncc2c(n1)-c1c([nH]c3ccc(C#CC4CC4)cc13)CCCC2
remaining binding (binding; competition with immobilised ligand; 1 µM): 98%

COc1ncc2cc3ccccc3nc2c1C#N
remaining binding (cell-free assay; competition with immobilised ligand; 5 µM): 100%
